# Screening results (PubChem BioAssay)
# Many of the other results were omitted from the sample, so hits are more common in it than they were.
# PGC1a Ac signal = raises PGC1a acetylation signal in U2OS cells. U2OS PGC1a acetylation AlphaScreen, overnight. activation, % at 15.6 µM. 350,000 tested, 0.21% active. AID 651723;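 active means every replicate reaching activation of at least 50%, whatever the mean replicate activation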;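 further: hits raise the AlphaScreen acetylation signal above neutral controls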
#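 Test system: U2OS cells expressing flag-PGC1a plus GCN5; Amount: 7000 U2OS cells per well; Compound: single test concentration per compound; Incubation: compound overnight at 37 °C, each detection step 1 h RT; Signal: AlphaScreen lysate read.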
# A number is an active result; n = inactive.
SMILES,PGC1a Ac signal
OCc1ccc2c(c1)c(-c1ccc3c(c1)OCCO3)c(-c1ccccc1)n2-c1ccccc1,177.8
CCCCN(CCCC)CCNC(=O)c1ccc2nc(-c3ccccc3NC(C)=O)c(=O)[nH]c2c1,n
Cc1ccc(O)c(/C=N/NC(=O)CN2CCCC2)c1,n
CO[C@H]1CN(C)C(=O)c2ccc(NC(=O)c3ccno3)cc2OC[C@H](C)NC[C@H]1C,n
c1ccc(N2CCN(c3ccccc3)C2c2ccncc2)cc1,n
O=[N+]([O-])c1ccc(N2CCN(C(=S)NCc3ccc(Cl)cc3)CC2)cc1,81
Cc1ccccc1-c1ccc(C2[C@@H]3CN(C(=O)Nc4cccc(F)c4)C[C@H]2N3)cc1 (some centres not stated),56
COc1cc(/C=C2\CC(C(C)(C)C)C/C(=C\c3cc(OC)c(OC)c(OC)c3)C2=O)cc(OC)c1OC (configuration not stated),n
CCCCNC(=O)c1ccc(CS(=O)(=O)c2ccccc2OC)o1,n
Cc1ccc(OC[C@H](O)[C@H](C)NC(C)C)c2c1CCC2,n
Cc1occc1C(=O)N/N=C/C(Br)=C/c1ccccc1,164
COc1ccc(CCNC(=O)c2ccc(Cl)cc2)cc1,81
CCOC(=O)N1CCN(C(=O)C(NS(=O)(=O)c2cccc3nsnc23)c2ccccc2)CC1 (configuration not stated),59.0
CCCNC(=O)c1nnsc1S(=O)c1ccc(Cl)cc1 (configuration not stated),147.5
NS(=O)(=O)c1ccc(CCNC2CC(=O)N(Cc3ccccc3)C2=O)cc1 (configuration not stated),n
COc1ccc(OC)c(NC(=O)C2C(C(=O)O)C3(Cl)C(Cl)=C(Cl)C2(Cl)C3(Cl)Cl)c1 (configuration not stated),n
O=C(Cc1ccccn1)NCC[C@@H]1CC[C@H](NC(=O)Nc2ccc(C(F)(F)F)cc2)[C@@H](CO)O1,n
COC(=O)c1cc(C(=O)N2CCN(c3cccc(Cl)c3)CC2)cc([N+](=O)[O-])c1,77.5
CC(C)NC(=O)N(C)C[C@H]1OCCCC[C@@H](C)Oc2ccc(NC(=O)Nc3ccc(C(F)(F)F)cc3)cc2C(=O)N([C@H](C)CO)C[C@@H]1C,n
Cc1ccc(NC(=S)NNC(=O)c2nn(C)c(C)c2Cl)cc1,n
CC(=O)NC(=S)Nc1ccc(NC(=O)COc2ccc(Cl)cc2Cl)cc1,76
Cn1nnnc1SCC(=O)NCc1cccc(C(=O)O)c1,n
Oc1ccc(Nc2nnc(-c3ccc(O)cc3)c3ccccc23)cc1,63.4
O=Nc1c(O)c2ccccc2c2ccccc12,n
O=C(CC1CC1)N[C@H]1CC[C@H](CCNS(=O)(=O)c2ccc(Cl)cc2)O[C@H]1CO,n
SMILES,PGC1a Ac signal
O=C(CSc1nnc(-c2ccccc2)n1-c1ccc(Cl)cc1)N/N=C/c1ccccc1C(=O)O,n
CCC(=O)Nc1ccnc(-c2cccnc2)n1,n
Cc1cc(C)n(-c2ccc(Cl)c(C(=O)OCC(N)=O)n2)n1,n
Cc1ccc(S(=O)(=O)Nc2ccc3c(c2)C(=O)N([C@H](C)CO)C[C@@H](C)[C@@H](CN(C)C(=O)NC(C)C)OCCCC[C@H](C)O3)cc1,n
CCN(CC)CCNC(=O)c1ccc2c(c1NCCO)C(=O)c1ccccc1C2=O,n
Cc1cc(S(=O)(=O)c2ccc([N+](=O)[O-])cn2)ccc1Br,135
COc1ccc(S(=O)(=O)N(C)C[C@@H]2Oc3cc(C#CC4CC4)ccc3S(=O)(=O)N([C@@H](C)CO)C[C@@H]2C)cc1,136
C[C@@H]1CN([C@@H](C)CO)C(=O)c2cc(NS(C)(=O)=O)ccc2O[C@@H](C)CCCCO[C@H]1CN(C)C(=O)Nc1ccc(F)cc1,n
COC(=O)c1[nH]c2ccc(F)cc2c1NS(=O)(=O)c1ccc(OC)cc1OC,n
CCCSCC(=O)Nc1ncc2c(n1)-c1ccccc1CC2,n
C[C@H](CO)N1C[C@H](C)[C@H](CN(C)S(=O)(=O)c2ccc(F)cc2)Oc2ccc(NS(=O)(=O)c3cn(C)cn3)cc2C1=O,n
C[C@@H]1CN([C@@H](C)CO)C(=O)CCCn2nncc2CO[C@@H]1CN(C)C(=O)NC1CCCCC1,n
COc1cc(/C=C/c2cccc[n+]2C)ccc1OCC(=O)Nc1ccccc1,n
CN(C[C@H]1N[C@@H](CO)[C@@H]1c1ccc(C2=CCCC2)cc1)C(=O)c1cccc(F)c1,n
Cc1cc(C)c(S(=O)(=O)Nc2ccccc2-c2ccccc2)c(C)c1,79
Cc1cccc(-c2ccc(C3[C@@H]4CN(C(=O)C5CCCCC5)C[C@H]3N4)cc2)c1 (some centres not stated),74
COc1ccc(CN(Cc2cccn2C)S(=O)(=O)c2ccccc2)cc1,n
O=C1CC(Sc2nnc(-c3ccccc3O)o2)C(=O)N1c1ccccc1 (configuration not stated),86
COc1ccc(CN(C)C[C@@H]2Oc3ccc(NS(=O)(=O)c4c(C)noc4C)cc3C(=O)N([C@H](C)CO)C[C@H]2C)cc1,n
CC12CC(c3ccccc3O1)N(C(=O)c1ccc(Br)o1)C(=O)N2c1ccccc1 (configuration not stated),n
COc1ccc(OC)c(CN2CCN(C(=O)c3ccc(NS(=O)(=O)c4cccc([N+](=O)[O-])c4)cc3)CC2)c1,n
O=C(Nc1c(Cl)ccc2nsnc12)c1ccc([N+](=O)[O-])o1,73.7
CC(C(=O)OCn1nnc2ccccc2c1=O)N1C(=O)c2ccccc2C1=O (configuration not stated),n
CCOC(=O)/C(C#N)=C1/C(=O)N(Cc2ccccc2)c2ccccc21,n
O=C(C/C=N/OCc1c(Cl)cccc1Cl)c1cnc(-c2ccccc2)s1,n
SMILES,PGC1a Ac signal
CCN1CCN(Cc2ccc(NC(=O)c3ccc(C)c(NC(=O)c4cncc(-c5cccs5)c4)c3)cc2C(F)(F)F)CC1,n
Cc1noc(C)c1S(=O)(=O)Nc1ccc2c(c1)C(=O)N([C@H](C)CO)C[C@@H](C)[C@@H](CN(C)S(=O)(=O)c1cccs1)OCCCC[C@H](C)O2,n
Cn1c(CCN2CCCCC2)nc2cc(NS(=O)(=O)c3ccccc3)ccc21,64.0
CC(=O)N(C1=C(N2CCOCC2)C(=O)c2ccccc2C1=O)c1ccc(C(=O)O)cc1,n
C[C@@H]1CCCCO[C@H](CN(C)Cc2ccc3c(c2)OCO3)[C@@H](C)CN([C@@H](C)CO)C(=O)c2cc(NC(=O)Nc3ccc(C(F)(F)F)cc3)ccc2O1,n
O=C(COc1ccc([N+](=O)[O-])cc1)Nc1ccc(C(=O)NCc2cccnc2)cc1,191.9
Cc1ccccc1S(=O)(=O)N[C@H]1CC[C@H](CCn2cc(Cc3ccccc3)nn2)O[C@@H]1CO,n
CCOC(=O)CC(S(=O)(=O)c1ccccc1)S(=O)(=O)c1ccccc1,96
O=C(COC(=O)c1cc[n+]([O-])cc1)Nc1cccc(Cl)c1Cl,n
O=c1oc(-c2ccccc2)cc(Cl)c1Cl,115.0
COc1ccc(CCn2c(-c3ccc(OC)cc3)nc3c(c(=O)c4ccccc4n3C)c2=O)cc1,109
C[C@H]1CCCCO[C@H](CN(C)Cc2ccc3c(c2)OCO3)[C@@H](C)CN([C@@H](C)CO)C(=O)c2cc(NC(=O)Nc3ccc(C(F)(F)F)cc3)ccc2O1,n
O=[N+]([O-])c1ccccc1-c1ccc(C(=S)N2CCN(c3ccccc3)CC2)o1,n
Cc1cccc(C(=O)O/N=C/c2c(Cl)n(C)c3ccccc23)c1,n
CCCCCCNC(=O)c1ncn[nH]1,n
O=C(NNS(=O)(=O)c1ccc(F)cc1)c1ccc(S(=O)(=O)N2CCCCC2)cc1,n
CN(C)c1ccc(/C=C/c2ccc3c4ccccc4ccc3[n+]2-c2ccccc2)cc1,n
Cn1cnnc1Sc1ccc(/C=C/C(=O)c2ccc(O)cc2)cc1[N+](=O)[O-],58
O=C(NCCN1CCOCC1)c1ccc(=O)oc1,52
O=c1oc(-c2ccccc2)nc2sc3c(c12)CCC3,n
O=C(NCc1ccccc1)C1Cc2c(-c3ccc4c(c3)OCO4)ccnc2O1 (configuration not stated),133
COc1cccc(-c2ccc(C3[C@@H]4CN(C(=O)C5CC5)C[C@H]3N4)cc2)c1 (some centres not stated),57
C[C@@H]1CN([C@H](C)CO)C(=O)c2cc(NC(=O)Cc3cn(C)c4ccccc34)ccc2O[C@@H]1CN(C)C(=O)Nc1ccccc1,n
O=C1CC2CS(=O)(=O)CC2N1c1ccc(Cl)cc1Cl (configuration not stated),n
